Screens as filed in PubChem BioAssay.
Sampled rows, rich in hits. Any-hit rate of the full collection: about 2.4%.
HNF4A DNA FP = change in binding of human HNF4A to DNA, primary screen, biochemical, fluorescence polarization, FITC-DNA | Hepatocyte nuclear factor 4-alpha (Homo sapiens), P41235 | 1 h | activity change, % at 10 µM | 0.3% of 360,000 active; in the data active means activity change above about 30%, passing the limit was not always enough
Neddyl block = inhibitors of cullin neddylation, primary screen, biochemical, TR-FRET, uHTS, NAE and Ubc12. 0.58% of 360,000 active. AID 651699, 2012. NEDD8-conjugating enzyme Ubc12 (Homo sapiens) + NEDD8-activating enzyme E1 regulatory …. inhibition, % at 25 µM; in the data active means inhibition above about 36%
Rin1-Abl PPI inh = inhibitors of Rin1-Abl protein binding, primary screen, biochemical, TR-FRET; Tyrosine-protein kinase ABL1 (Homo sapiens) + Ras and Rab interactor 1 (Homo sapiens), …; inhibition, % at 7.35 µM; 0.4% of 360,000 active; in the data active means inhibition above about 5%, passing the limit was not always enough
TPT1 inh = Candida albicans TPT1 enzyme inhibitors, primary screen, biochemical, fluorescence polarization. tRNA 2'-phosphotransferase TPT1 (Candida albicans SC5314). recombinant caTPT1, FP RNA substrate dephosphorylation. inhibition, % at 5 µM. 0.81% of 300,000 active;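 active means inhibition above the mean of all tested compounds plus 3 SD, set per screening campaign, cut at about 24% in these data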;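 further: plate controls were DMSO alone for no effect and ferristatin control at 100 nM for full effect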
CSN inh = inhibitors of CSN-mediated cullin deneddylation, primary screen, biochemical, fluorescence polarization, uHTS; Purified CSN, SCF-Nedd8-OG deneddylation; inhibition, % at 12.5 µM; COP9 signalosome complex subunit 5 (Homo sapiens), Q92905; 0.38% of 360,000 active;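 active means pattern-corrected inhibition above about 35%, with an unprinted fluorescence ratio check between 0.5 and 1.5, limit read from the data, passing the limit was not always enough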;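 further: 0% = enzyme with substrate and 100% = substrate without enzyme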
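Schedule: reaction 90 min, room temperature / Assay system: HEK293T-derived human Csn5 enzyme / Input: Csn5 at 0.24 nM final / Measure: inhibition of Csn5 cleavage, % / Control set: substrate-only high control, full reaction low control / Technique: fluorescence polarization of the substrate / Buffer or medium: Tris/NaCl/DTT buffer, pH 7.5 / Reagent: SCFSkp2-Nedd8OG substrate at 10 nM final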
Rpn11 block = Rpn11 (PSMD14) deubiquitinase inhibitors, primary screen, biochemical, fluorescence polarization, uHTS; 26S proteasome non-ATPase regulatory subunit 14 (Homo sapiens), O00487; human 26S proteasome, Ub4-pepOG fluorescence polarization; 20S core pre-blocked with epoxomicin; AID 588493, 2011; 0.59% of 360,000 active; inhibition, % at 20 µM;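 active means inhibition at 20 µM, scaled to each plate's controls, above about 33%, limit read from the data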
Target sequence (O00487 whole entry, looked up): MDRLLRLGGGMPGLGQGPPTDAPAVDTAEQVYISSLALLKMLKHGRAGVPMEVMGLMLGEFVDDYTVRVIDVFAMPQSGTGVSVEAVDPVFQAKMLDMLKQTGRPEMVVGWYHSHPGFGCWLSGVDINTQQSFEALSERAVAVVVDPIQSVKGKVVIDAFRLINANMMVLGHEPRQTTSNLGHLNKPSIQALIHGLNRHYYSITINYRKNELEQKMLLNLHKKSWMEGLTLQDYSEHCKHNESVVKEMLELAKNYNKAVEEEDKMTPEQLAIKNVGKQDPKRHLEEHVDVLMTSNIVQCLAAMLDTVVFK
The depositor's hits bear a star; i = inactive; . = no result given.

SMILES	HNF4A DNA FP	Neddyl block	Rin1-Abl PPI inh	TPT1 inh	CSN inh	Rpn11 block
O=S(=O)(Nc1nc2ccc(Cl)cc2s1)c1cccs1	-1	-6	4	1	2	3
O=C1c2cccc3cccc(c23)C(=O)C1(O)O	-3	-97	14*	-3	104	5
COCCNC(=O)c1cc2c(=O)[nH]c3ccccc3c2s1	0	40*	-3	-2	0	-2
CC(C)OCCCNC(=O)c1c(N)n(/N=C/c2cccs2)c2nc3ccccc3nc12	4	.	0	-2	41*	4
O=C(c1ccco1)N1CCN(Cc2cc(=O)c(OCc3cccc(Cl)c3)co2)CC1	-1	7	2	-4	3	0
COc1cc(C)c(Cl)cc1S(=O)(=O)n1cnc(C)c1	3	3	-2	-2	2	-1
O=C(CN1CCCN(S(=O)(=O)c2ccc(F)cc2)CC1)Nc1c(Cl)cccc1Cl	2	-5	1	-2	109*	-5
O=c1c2ccccc2nc(/C=C/c2ccc([N+](=O)[O-])o2)n1CCCO	74*	-22	-6	21	24	.
O=C(CC(O)c1ccncc1)c1ccccc1O (configuration not stated)	1	6	2	.	-3	-1
Cc1ccc(C)c2[nH]c(=O)c(CCNC(=O)CCc3ccccc3)cc12	1	-4	0	-5	-3	4
Cc1cc(N2CCOCC2)nc2ccccc12	0	31	-2	-3	5	0
COc1ccc(CCC(=O)OCC(=O)N(C)c2c(N)n(Cc3ccccc3)c(=O)[nH]c2=O)cc1	-1	12	0	-1	1	-3
COc1cc(C)c(S(=O)(=O)n2ccc(C)n2)cc1C	-2	4	2	0	3	-1
Cc1ccccc1N=C/C=C1/C=C(c2ccccc2)OC(C)(C)O1	3	-15	4	2	4	15
C#CCOCCOCCOCCNc1nc(N2CCN(C(=O)[C@H](CCCN=C(N)N)n3cc(C(N)[C@@H](C)CC)nn3)CC2)nc(N2CCN(C(=O)[C@H](CCCCN)n3cc([C@@H](N)CC(N)=O)nn3)CC2)n1 (some centres not stated)	5	-11	0	.	-3	-4
O=C(CSc1nnc(-c2ccncc2)o1)Nc1ccccc1C(F)(F)F	4	-6	-3	-5	-2	2
CCOC(=O)C1=CCC(C(C)(C)C)N(S(=O)(=O)c2ccc(C)cc2)C1 (configuration not stated)	-1	1	3	.	110*	0
O=C(NCC1CCCO1)/C(=C/c1ccccc1F)NC(=O)c1ccccc1 (configuration not stated)	0	0	1	-2	1	0
CC(Oc1ccccc1Cl)C(=O)N(Cc1ccco1)C1CCS(=O)(=O)C1 (configuration not stated)	31*	-7	-1	-2	7	5
C#CCOCCOCCOCCNc1nc(N2CCN(C(=O)C(Cc3cc4ccccc4[nH]3)n3cc(C(N)C(C)CC)nn3)CC2)nc(N2CCN(C(=O)C(Cc3cc4ccccc4[nH]3)n3cc(C(N)C(C)CC)nn3)CC2)n1 (configuration not stated)	1	-21	.	3	44*	16
CC(C)CN1C(=O)NC(NC(=O)c2ccco2)(C(F)(F)F)C1=O (configuration not stated)	39*	3	3	-2	-1	9
COC1=CC(=O)C[C@@H](C)[C@]12Oc1c(Cl)c(OC)cc(OC)c1C2=O	6	46*	0	-1	2	3
O=c1[nH]c2ccc(S(=O)(=O)N3CCN(C4CCCCC4)CC3)cc2[nH]c1=O	0	40*	-3	-2	-2	2
NCCCC[C@H](N)c1nnc([C@H](CCC(=O)O)NC(=O)C2CCNCC2)o1	1	-10	-1	-2	0	5
Cc1cc(C)c(S(=O)(=O)c2ccccc2)c(OC(=O)c2ccc(Cl)cc2Cl)n1	-6	0	-3	-5	6	4
SMILES	HNF4A DNA FP	Neddyl block	Rin1-Abl PPI inh	TPT1 inh	CSN inh	Rpn11 block
COc1ccc2c(c1)C(=O)O[C@@H](c1ccccc1)C[C@@H](O)C(=O)CC2	2	2	.	.	87*	.
COc1ccc(OC)c(Nc2nc(-c3sc(NC(=O)c4ccccc4)nc3C)cs2)c1	.	.	.	36*	.	.
O=S(=O)(O)c1cccc2c(N=Nc3ccc(O)c4ncccc34)cccc12	-31	-47	15*	-21	57	38
CC1(C)Cc2c(c(-c3ccco3)nc3sc4c(NCC5CCCO5)ncnc4c23)CO1 (configuration not stated)	6	.	-1	2	4	15
NC(=O)COC(=O)c1cc(-c2ccco2)nc2ccccc12	-7	20	-3	-2	0	-1
COC(=O)c1c(NC(=O)CC2Nc3cc(C)c(C)cc3NC2=O)sc(C)c1C (configuration not stated)	17	0	2	12	-2	50*
C/C(=C\C(=S)Nc1ccccc1)Nc1cccc2ccccc12	1	46*	-6	-2	4	2
N#C/C(=C/c1cccn1-c1cccc(C(=O)O)c1)c1ccc(F)cc1	-9	0	1	.	5	-5
COc1ccccc1/C=C/C(=O)NCc1cccnc1	1	10	-2	-4	0	-7
Cc1cc2nc(-c3ccco3)c(Cc3cccc(Cl)c3)n2c(C)c1Br	6	-119	.	.	36*	.
Cc1ccc2oc(-c3ccc(C)c(NC(=S)NC(=O)c4cccs4)c3)nc2c1	5	18	7	-1	-4	26
CCCCNC(=O)COc1ccccc1C(=O)c1cc(C#N)c(=O)n(CCOC)c1	3	6	-4	2	1	-2
CCCCOCCCNCC(=O)Nc1ccc(S(N)(=O)=O)cc1	1	-9	2	0	-4	-6
C(=Nc1ccc(Nc2ccccc2)cc1)c1ccc2ccccc2c1	0	22	14*	1	-5	11
CC(C)OC(=O)c1nn2c(C(F)(F)F)cc(-c3ccc(Br)o3)nc2c1Br	0	27	2	2	0	34
Cc1noc(C)c1S(=O)(=O)N(CC(=O)NC(C)c1ccccc1)c1ccc(C(C)C)cc1 (configuration not stated)	-2	6	-5	-2	1	-1
CCOc1ccc(NC(=O)/C(C#N)=C\c2ccc(N3CCCC3)c(C)c2)cc1	98	3	3	.	47*	.
CC1CCN(C(=O)CCNC(=O)Cn2cnc3sc4c(c3c2=O)CCCC4)CC1	1	-6	-2	-3	125*	-8
